Data set [1] has as its system Rattus norvegicus. Description: Induction of 5HT1A receptor-mediated lower lip retraction behavior in rat at 10 mg/kg, iv after 30 mins. The arrangement: dose 10 mg/kg. The data set is classed as functional, organism-based. Summed up:
(§1)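 Rats were conditioned to test procedures over 2 weeks and acclimated to the test cage for 1 h. Vehicle was saline containing diluted HCl. Lower lip retraction and flat body posture were scored on a 0–3 scale at 5, 10, 20 and 30 min after dosing.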

Data set [2] can be described thus: Ratio of drug level in brain to blood in Sprague-Dawley rat at 3 mg/kg, po after 8 hrs. The data set is classed as ADME, organism-based. The arrangement: dose 3 mg/kg, route oral. The method in brief:
(§2)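 Rats dosed 3 mg/kg orally; total compound levels measured in brain and blood at 2, 4 and 8 h, brain/blood ratio derived. Mean ± SD of three rats.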

Data set [3] in a line: Drug level in Sprague-Dawley rat brain at 3 mg/kg, po after 2 hrs by HPLC analysis. The data set is classed as ADME, organism-based. The arrangement: dose 3 mg/kg, route oral. Particulars: read-out: Drug uptake. The method in brief: (§3)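 Total compound concentration was measured in brain and blood at 2, 4 and 8 h after a single oral 3 mg/kg dose. Brain/blood ratio was also derived. Values are mean ± SD of three rats.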

The target in data set [4] is T1, 5-hydroxytryptamine receptor 3A (Cavia porcellus) (UniProt O70212).
T1 sequence (whole entry): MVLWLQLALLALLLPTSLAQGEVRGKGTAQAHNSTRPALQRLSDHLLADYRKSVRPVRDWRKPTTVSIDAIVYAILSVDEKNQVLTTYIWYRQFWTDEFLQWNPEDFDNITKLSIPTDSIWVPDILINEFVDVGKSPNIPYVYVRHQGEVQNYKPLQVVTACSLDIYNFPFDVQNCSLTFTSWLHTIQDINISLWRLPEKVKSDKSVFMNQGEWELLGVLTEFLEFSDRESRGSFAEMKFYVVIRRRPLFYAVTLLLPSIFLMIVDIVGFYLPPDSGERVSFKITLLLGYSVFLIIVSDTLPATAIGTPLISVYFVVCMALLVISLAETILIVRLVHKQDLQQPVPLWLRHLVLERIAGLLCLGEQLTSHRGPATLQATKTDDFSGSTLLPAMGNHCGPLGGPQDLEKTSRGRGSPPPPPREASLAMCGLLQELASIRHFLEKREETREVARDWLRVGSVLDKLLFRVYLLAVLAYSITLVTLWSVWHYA
Description: Inhibition of 5HT3 receptor-mediated contraction of guinea pig ileum at 0.1 umol/L after 20 mins relative to control. The data set is classed as tissue-based. Summed up:
(§4)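 Ileum strips in Tyrode solution at 37 °C, gassed 5% CO2/95% O2, isotonic contractions under 1 g load. After at least 3 stable contractions to 10 μM 2-methyl-5-HT, tissue exposed to compound or DMSO vehicle for 20 min, then 10 μM 2-methyl-5-HT re-added; contraction expressed as % inhibition of control.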

The nature of data set [5]: Drug level in Sprague-Dawley rat brain at 3 mg/kg, po after 4 hrs by HPLC analysis. The data set is classed as ADME, organism-based. The arrangement: dose 3 mg/kg, route oral. As to conditions: read-out: Drug uptake. Summed up:
as §3

Data set [6] has as its target T2, 5-hydroxytryptamine receptor 3A (Homo sapiens, UniProt P46098).
T2 sequence (P46098 whole entry): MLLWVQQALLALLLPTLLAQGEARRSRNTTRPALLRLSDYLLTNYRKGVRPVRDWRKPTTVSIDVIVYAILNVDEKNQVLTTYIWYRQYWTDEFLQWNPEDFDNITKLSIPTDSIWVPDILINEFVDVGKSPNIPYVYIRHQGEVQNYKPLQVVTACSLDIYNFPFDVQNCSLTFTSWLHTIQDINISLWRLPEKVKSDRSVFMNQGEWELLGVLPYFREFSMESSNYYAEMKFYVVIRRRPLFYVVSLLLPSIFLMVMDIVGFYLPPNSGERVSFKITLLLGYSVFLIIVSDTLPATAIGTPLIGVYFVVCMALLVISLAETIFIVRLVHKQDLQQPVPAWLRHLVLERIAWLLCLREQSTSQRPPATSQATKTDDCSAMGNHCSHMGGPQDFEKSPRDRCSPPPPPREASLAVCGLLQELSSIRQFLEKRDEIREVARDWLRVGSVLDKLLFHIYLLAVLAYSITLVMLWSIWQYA
Description: Displacement of [3H]BRL-43694 from human 5HT3 receptor expressed in HEK293 cells by liquid scintillation counting. The data set is classed as cell-based. Summed up:
(§5)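 HEK-293 membranes expressing human 5-HT3 were incubated with 0.5 nmol/L [3H]BRL-43694 (final) for 60 min at 25 °C. Buffer: 50 mM Tris-HCl, 5 mM MgCl2, 1 mM EDTA, pH 7.5. Compound came from 270 μmol/L DMSO stock, diluted in buffer. Filtration was through GF/B presoaked in 0.5% polyethyleneimine, with two cold Tris washes. Run in duplicate or triplicate; percent inhibition calculated.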

A short description of data set [7]: Drug level in Sprague-Dawley rat blood at 3 mg/kg, po after 2 hrs by HPLC analysis. Particulars: whole blood, read-out: Drug uptake. The arrangement: dose 3 mg/kg, route oral. The data set is classed as ADME, organism-based. Summed up: as §3
In data set [8] the target is T3, 5-hydroxytryptamine receptor 1A (Homo sapiens) (UniProt P08908).
T3 sequence (whole entry): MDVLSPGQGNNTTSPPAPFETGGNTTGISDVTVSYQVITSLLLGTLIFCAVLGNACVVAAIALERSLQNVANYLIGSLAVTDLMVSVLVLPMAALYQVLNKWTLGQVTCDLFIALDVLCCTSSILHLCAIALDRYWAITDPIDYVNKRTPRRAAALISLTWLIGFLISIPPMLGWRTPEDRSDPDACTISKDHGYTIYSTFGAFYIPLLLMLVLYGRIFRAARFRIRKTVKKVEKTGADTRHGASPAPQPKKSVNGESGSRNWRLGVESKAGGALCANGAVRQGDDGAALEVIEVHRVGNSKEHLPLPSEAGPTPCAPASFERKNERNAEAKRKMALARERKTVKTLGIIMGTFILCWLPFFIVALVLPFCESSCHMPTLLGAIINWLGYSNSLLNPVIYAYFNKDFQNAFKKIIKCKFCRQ
Description: Agonist activity at human cloned 5HT1A receptor expressed in CHO cells assessed as stimulation of [35S]GTPgammaS binding at 900 uL after 30 mins by liquid scintillation counting. The data set is classed as functional, cell-based. Summed up: (§6)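 Membranes from CHO cells expressing human 5-HT1A were diluted in 20 mM HEPES/3 mM MgCl2/120 mM NaCl, pH 7.4. They were preincubated with 20 μM GDP and test drug for 20 min at 30 °C, then held on ice for 15 min. [35S]GTPγS (100 pM) was added for 30 min at 30 °C. Samples were filtered, washed with cold HEPES/MgCl2 buffer, and bound radioactivity counted; EC50 and Emax reported.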

Data set [9] can be described thus: Drug level in Sprague-Dawley rat brain at 3 mg/kg, po after 8 hrs by HPLC analysis. The data set is classed as ADME, organism-based. The arrangement: dose 3 mg/kg, route oral. As to conditions: read-out: Drug uptake. Summed up:
as §3

Data set [10] relates to Rattus norvegicus. Description: […] activity in rat assessed as inhibition of 5HT-induced bradycardia at 10 ug/kg, iv by von Benzold-Jarisch reflex assay. The data set is classed as functional.
The target of data set [11] is T4, 5-hydroxytryptamine receptor 1A (Homo sapiens, UniProt P08908).
T4 sequence (P08908 whole entry): T3 sequence (whole entry)
Description: Agonist activity at human cloned 5HT1A receptor expressed in CHO cells assessed as stimulation of [35S]GTPgammaS binding after 30 mins by liquid scintillation counting. The data set is classed as functional, cell-based. The method in brief: as §6

A short description of data set [12]: Drug level in Sprague-Dawley rat blood at 3 mg/kg, po after 4 hrs by HPLC analysis. The data set is classed as ADME, organism-based. As to conditions: whole blood, read-out: Drug uptake. The arrangement: dose 3 mg/kg, route oral. Summed up: as §3
The subject of data set [13] is Rattus norvegicus. Description: Effect on 5HT1A receptor-mediated hypothermic effect in rat assessed as change in rectal temperature at 10 mg/kg, iv after 30 mins. The arrangement: dose 10 mg/kg. The data set is classed as functional, organism-based. Summed up: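 Rats were conditioned over 2 weeks and acclimated to the cage for 1 h before dosing (vehicle: saline with diluted HCl). Rectal temperature was recorded with a thermistor probe inserted 3 cm, before and 30 min after administration. The change in temperature was reported.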

A short description of data set [14]: Ratio of drug level in brain to blood in Sprague-Dawley rat at 3 mg/kg, po after 2 hrs. The data set is classed as ADME, organism-based. The arrangement: dose 3 mg/kg, route oral. Summed up: as §2
Data set [15] relates to Rattus norvegicus. The data set can be described thus: Induction of 5HT1A receptor-mediated behavioral activity in rat assessed as appearance of flat body posture at 10 mg/kg, iv after 30 mins. The data set is classed as functional, organism-based. The arrangement: dose 10 mg/kg. Summed up: as §1
Data set [16] is described as follows: Drug level in Sprague-Dawley rat blood at 3 mg/kg, po after 8 hrs by HPLC analysis. The data set is classed as ADME, organism-based. The arrangement: dose 3 mg/kg, route oral. As to conditions: whole blood, read-out: Drug uptake. Summed up:
as §3

Data set [17] addresses T1, 5-hydroxytryptamine receptor 3A (Cavia porcellus). The data set can be described thus: Inhibition of 5HT3 receptor-mediated contraction of guinea pig ileum at 1 umol/L after 20 mins relative to control. The data set is classed as tissue-based. Summed up:
as §4

Data set [18] in a line: Ratio of drug level in brain to blood in Sprague-Dawley rat at 3 mg/kg, po after 4 hrs. The data set is classed as ADME, organism-based. The arrangement: dose 3 mg/kg, route oral. The method in brief: as §2
Data set [19] has as its target T4, 5-hydroxytryptamine receptor 1A. Description: Displacement of [3H]8-OH-DPAT from human 5HT1A receptor expressed in CHO cells by liquid scintillation counting. The data set is classed as cell-based. The method in brief: (§7)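 CHO-cell membranes with human 5-HT1A were incubated with 0.25 nmol/L [3H]8-OH-DPAT (final) for 60 min at 27 °C. Buffer: 50 mM Tris-HCl, 10 mM MgSO4, 0.5 mM EDTA, 0.1% ascorbic acid, pH 7.4. Compound came from 270 μmol/L DMSO stock, diluted in buffer. Filtration was through GF/C presoaked in 0.3% polyethyleneimine, with two cold Tris washes. Run in duplicate or triplicate; percent inhibition of binding calculated.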

Data set [20] has as its target T3, 5-hydroxytryptamine receptor 1A (Homo sapiens). The data set can be described thus: Displacement of [3H]8-OH-DPAT from human 5HT1A receptor expressed in CHO cells at 1000 nM by liquid scintillation counting. The data set is classed as cell-based. The method in brief:
as §7

Data set [21] concerns the target T5, 5-hydroxytryptamine receptor 3A (Homo sapiens) (UniProt P46098).
T5 sequence (whole entry): T2 sequence (P46098 whole entry)
The data set can be described thus: Displacement of [3H]BRL-43694 from human 5HT3 receptor expressed in HEK293 cells at 1000 nM by liquid scintillation counting. The data set is classed as cell-based. Summed up:
as §5

For data set [22], the target named is T5, 5-hydroxytryptamine receptor 3A (Homo sapiens). Description: Displacement of [3H]BRL-43694 from human 5HT3 receptor expressed in HEK293 cells at 100 nM by liquid scintillation counting. The data set is classed as cell-based. Summed up: as §5
For data set [23], the target named is T3, 5-hydroxytryptamine receptor 1A (Homo sapiens). The data set can be described thus: Displacement of [3H]8-OH-DPAT from human 5HT1A receptor expressed in CHO cells at 100 nM by liquid scintillation counting. The data set is classed as cell-based. The method in brief: as §7
The test system of data set [24] is Rattus norvegicus. Description: Reduction in wrap restraint stress-induced defecation in rat diarrhea-predominant irritable bowel syndrome model at 30 to 100 mg/kg, po administered 1 hr prior to induction of stress. The data set is classed as functional, organism-based. The method in brief:
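Lightly anesthetized rats had upper bodies wrapped with adhesive tape, then returned to observation cages; feces counted 1 h after wrapping. Compound or vehicle given orally 1 h before restraint; unwrapped animals as normal group. n = 8 per group, mean (SD); Wilcoxon and nonparametric Dunnett's tests.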

Active and inactive are the calls of the source. No cut-off for these calls is given here.

In the case of `CC(=O)N1CCc2c(sc3nc(SCCCN4CCN(c5ccc6ccccc6n5)CC4)n(N)c(=O)c23)C1`, the outcome in the data set with Rattus norvegicus [1] and in the data set with Rattus norvegicus [15] was Active. In data set [2], the Kp at 8 h came to 0.338. Moreover, the concentration at 2 h in [3] came out at 18.7 nM; in data set [7], 56 nM. For the same compound, the inhibition came to 79.9% in data set [4] and 97.6% in [17]. Besides, the values for the concentration at 4 h in data set [5] and in data set [12] were 12.9 nM and 36.1 nM, respectively. Besides, the values for the 50% inhibitory concentration (IC50) in [6] and in data set [19] were 77.6 nM and 2.5 nM, respectively. In data set [8], the maximum response (Emax) was found to be 84.8%. Further, the concentration at 8 h in data set [9] turned out to be 2.96 nM; in data set [16] it was 8.98 nM. Further, in the data set on Rattus norvegicus [10], the inhibition in vivo at 0.01 mg/kg is 77%. For the same compound, the EC50 in data set [11] came out at 2.5 nM. Also, in the data set with Rattus norvegicus [13], the deltaT was -0.1 °C. The Kp at 2 h in data set [14] was determined as 0.332. Moreover, the Kp at 4 h in data set [18] amounted to 0.357.

Consider `Nn1c(=O)c2c(nc1[C@H]1CC[C@H](N3CCN(c4ccc5ccccc5n4)CC3)CC1)CCCC2`, for which the inhibition in [20] worked out at 96.3%; in [21], 18.4%; in data set [22], 1.4%; in [23], 76.9%.

Take `O=C1[C@@H]2[C@H]3CC[C@H](C3)[C@@H]2C(=O)N1CCCCN1CCN(c2ncccn2)CC1`: in the data set with Rattus norvegicus [24], the inhibition entry was “inactive”.

With `Nn1c(=O)c2c(nc1[C@H]1CC[C@@H](N3CCN(c4ccc5ccccc5n4)CC3)CC1)CCCC2`, the inhibition in [20] came out at 91.5%; in data set [21], 87.3%; in data set [22], 19.6%; in [23] it was 42.3%.
